Here are results for 18 compounds from ChEMBL document CHEMBL1926598, “Synthesis, anti-inflammatory activity and ulcerogenic liability of novel nitric oxide donating/chalcone hybrids” (Bioorg Med Chem, 2012).

As usually defined, the inhibition in vivo is the relative decrease from the control value, in per cent.

Series [1] is described as follows: Induction of nitric oxide release at 0.1 mM after 1 hr in phosphate buffer at pH 7.4 by Griess assay. The settings on record: pH 7.4, 1 h, 100 µM. The format is physicochemical. In outline: (§1)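 Compound at a final 10^-4 M with 0.5 mM N-acetylcysteine in phosphate buffer pH 7.4 at 37 °C. Reaction mixture treated with Griess reagent (sulfanilamide, N-naphthylethylenediamine, phosphoric acid), 10 min at room temperature, absorbance read at 546 nm. Sodium nitrite standards (10–80 nmol/mL) used for calibration. NO reported as mol/mol, n = 4 reaction mixtures.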

A short description of series [2]: Induction of nitric oxide release at 0.1 mM after 2 hrs in phosphate buffer at pH 7.4 by Griess assay. The settings on record: pH 7.4, 2 h, 100 µM. It is filed as physicochemical. The procedure, abridged:
as §1
Background: Griess reagent forms a coloured azo dye with nitrite.

The nature of series [3]: Induction of nitric oxide release at 0.1 mM after 3 hrs in phosphate buffer at pH 7.4 by Griess assay. The format is physicochemical. The settings on record: pH 7.4, 3 h, 100 µM. The procedure, abridged: as §1
Series [4] is described as follows: Induction of nitric oxide release at 0.1 mM after 4 hrs in phosphate buffer at pH 7.4 by Griess assay. The settings on record: pH 7.4, 4 h, 100 µM. It is filed as physicochemical. The procedure, abridged: as §1
Series [5] is described as follows: Induction of nitric oxide release at 0.1 mM after 5 hrs in phosphate buffer at pH 7.4 by Griess assay. The settings on record: pH 7.4, 5 h, 100 µM. The format is physicochemical. In outline: as §1
The nature of series [6]: Induction of nitric oxide release at 0.1 mM after 6 hrs in phosphate buffer at pH 7.4 by Griess assay. The format is physicochemical. Conditions: pH 7.4, 6 h, 100 µM; call rule not given here. The procedure, abridged: as §1
Series [7] in a line: Induction of nitric oxide release at 0.1 mM in 0.1 N HCl buffer at pH 1.0 by Griess assay. The format is physicochemical. Conditions: pH 1, 100 µM. The procedure, abridged:
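Griess procedure as at neutral pH, but in 0.1 N HCl pH 1 in place of phosphate buffer. Compound at a final 10^-4 M with N-acetylcysteine, 37 °C. Absorbance read at 546 nm against sodium nitrite standards (10–80 nmol/mL). Release expressed relative to a theoretical 1 mol NO/mol compound.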

The subject of series [8] is Rattus norvegicus. As to the kind of experiment: Antiinflammatory activity in albino rat assessed as inhibition of carrageenan-induced paw edema at 100 mg/kg, po administered 30 mins prior to challenge measured after 1 hr relative to untreated control. It is filed as functional. The procedure, abridged:
(§2)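 Adult male albino rats (120–140 g), groups of four, fasted 24 h with water allowed. Test compound suspended in 0.5% w/v CMC in water, given orally at 100 mg/kg; controls received CMC alone. After 30 min, 0.1 mL of 1% carrageenan in saline injected subplantar into right hind paw, saline into left. Paw thickness measured by caliper; % inhibition = [(VR−VL)control − (VR−VL)treated]/(VR−VL)control ×100; one-way ANOVA versus control.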
In general terms: In the carrageenan paw model, swelling and tenderness develop within hours.

Series [9] deals with Rattus norvegicus. As to the kind of experiment: Antiinflammatory activity in albino rat assessed as inhibition of carrageenan-induced paw edema at 100 mg/kg, po administered 30 mins prior to challenge measured after 2 hrs relative to untreated control. The format is functional. The procedure, abridged:
as §2

For series [10], the system named is Rattus norvegicus. The series can be described thus: Antiinflammatory activity in albino rat assessed as inhibition of carrageenan-induced paw edema at 100 mg/kg, po administered 30 mins prior to challenge measured after 3 hrs relative to untreated control. It is filed as functional. In outline: as §2
Series [11] relates to Rattus norvegicus. As to the kind of experiment: Antiinflammatory activity in albino rat assessed as inhibition of carrageenan-induced paw edema at 100 mg/kg, po administered 30 mins prior to challenge measured after 4 hrs relative to untreated control. It is filed as functional. The procedure, abridged: as §2
The subject of series [12] is Rattus norvegicus. As to the kind of experiment: Antiinflammatory activity in albino rat assessed as inhibition of carrageenan-induced paw edema at 100 mg/kg, po administered 30 mins prior to challenge measured after 5 hrs relative to untreated control. The format is functional. In outline: as §2
The test system of series [13] is Rattus norvegicus. As to the kind of experiment: Antiinflammatory activity in albino rat assessed as inhibition of carrageenan-induced paw edema at 100 mg/kg, po administered 30 mins prior to challenge measured after 3 hrs relative to indomethacin. The format is functional. Also noted: scale not given: the % may be the effect or the level left. The procedure, abridged:
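Carrageenan paw edema in male albino rats (120–140 g, n = 4, fasted 24 h), compound 100 mg/kg po in 0.5% CMC 30 min before subplantar 1% carrageenan (0.1 mL). Percent edema inhibition at the stated hour from right minus left paw thickness versus the CMC control, then expressed as a percentage of the indomethacin (100 mg/kg) response at the same time.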

Series [14] concerns Rattus norvegicus. The series can be described thus: Gastric toxicity in albino rat assessed as ulcer index at 100 mg/kg, po after 5 hrs. It is filed as organism-based. Also noted: dose 100 mg/kg, route oral. Conditions: in vivo. The procedure, abridged:
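Rats dosed orally at 100 mg/kg in 0.5% CMC (n = 4). Stomach lesions counted and graded by area: level I <1 mm², II 1–3 mm², III >3 mm². Ulcer index = 1×(level I count) + 2×(level II) + 3×(level III). Mean ± SEM; one-way ANOVA versus control.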

In the case of `C/C(=N/O)c1ccc(OCC(=O)Nc2ccc(C(=O)/C=C/c3ccc(Cl)cc3)cc2)cc1`, the Activity in [1] is on record as 0.13 mol/mol; in series [2] it was 0.19 mol/mol; in series [3], 0.22 mol/mol; in [4] it was 0.41 mol/mol; in [5], 0.37 mol/mol; in [6], 0.36 mol/mol. Also, the Activity entry in series [7] is “Not Active”; in the series with Rattus norvegicus [13], 85%. For the same compound, the inhibition in vivo at 100 mg/kg in the series on Rattus norvegicus [8] came to 39%; in the series with Rattus norvegicus [9] it was 54%; in the series on Rattus norvegicus [10], 66%; with Rattus norvegicus [11], 55%; in the series with Rattus norvegicus [12], 49%. The UI in the series on Rattus norvegicus [14] is 2.2.

For `CC(Br)C(=O)Nc1ccc(C(=O)/C=C/c2ccc3c(c2)OCO3)cc1` (configuration not stated), the inhibition in vivo at 100 mg/kg in the series on Rattus norvegicus [8] was determined as 37%; with Rattus norvegicus [9], 43%; in the series with Rattus norvegicus [10] it was 56%; in the series on Rattus norvegicus [11], 53%; with Rattus norvegicus [12] it was 50%. The UI in the series on Rattus norvegicus [14] came out at 18.

For `COc1ccc(/C=C/C(=O)c2ccc(NC(=O)COCc3c(-c4ccccc4)no[n+]3[O-])cc2)cc1`, the Activity was 0.11 mol/mol in series [1]; 0.27 mol/mol in [2]; 0.47 mol/mol in series [3]; 0.482 mol/mol in series [4]; 0.52 mol/mol in series [5]; 0.3 mol/mol in series [6]. Moreover, the Activity entry in series [7] is listed as “Not Active”; in the series with Rattus norvegicus [13] it was 73%. The inhibition in vivo at 100 mg/kg was found to be 30% with Rattus norvegicus [8]; 42% in the series with Rattus norvegicus [9]; 56% in the series with Rattus norvegicus [10]; 55% with Rattus norvegicus [11]; 49% in the series on Rattus norvegicus [12]. Besides, the UI in the series on Rattus norvegicus [14] was determined as 2.

With `Nc1ccc(C(=O)/C=C/c2ccco2)cc1`, the inhibition in vivo at 100 mg/kg with Rattus norvegicus [8] worked out at 33%; with Rattus norvegicus [9], 38%; in the series with Rattus norvegicus [10] it was 42%; in the series with Rattus norvegicus [11], 33%; in the series with Rattus norvegicus [12], 30%. Further, the UI in the series with Rattus norvegicus [14] was 29.

`CC(=O)c1ccc(OCC(=O)Nc2ccc(C(=O)/C=C/c3ccco3)cc2)cc1`: the inhibition in vivo at 100 mg/kg in the series with Rattus norvegicus [8] came to 28%; in the series with Rattus norvegicus [9] it was 32%; with Rattus norvegicus [10] it was 45%; in the series with Rattus norvegicus [11], 39%; in the series with Rattus norvegicus [12] it was 36%. The UI in the series with Rattus norvegicus [14] came out at 5.

Consider `COc1ccc(/C=C/C(=O)c2ccc(NC(=O)C(C)Br)cc2)cc1` (configuration not stated), for which the inhibition in vivo at 100 mg/kg is 39% in the series with Rattus norvegicus [8]; 40% with Rattus norvegicus [9]; 40% in the series on Rattus norvegicus [10]; 38% in the series with Rattus norvegicus [11]; 31% in the series with Rattus norvegicus [12]. The UI with Rattus norvegicus [14] came to 30.1.

With `COc1ccc(/C=C/C(=O)c2ccc(NC(=O)COc3ccc(/C(C)=N\O)cc3)cc2)cc1`, the Activity in series [1] stood at 0.11 mol/mol; in [2], 0.12 mol/mol; in series [3] it was 0.14 mol/mol; in series [4] it was 0.3 mol/mol; in [5], 0.16 mol/mol; in series [6], 0.15 mol/mol. Besides, the Activity entry in series [7] is reported as “Not Active”; in the series with Rattus norvegicus [13] it was 59%. Moreover, the inhibition in vivo at 100 mg/kg was 33% in the series on Rattus norvegicus [8]; 41% in the series with Rattus norvegicus [9]; 46% with Rattus norvegicus [10]; 42% with Rattus norvegicus [11]; 37% in the series with Rattus norvegicus [12]. In addition, in the series on Rattus norvegicus [14], the UI stood at 5.

Consider `COc1ccc(/C=C/C(=O)c2ccc(NC(=O)CBr)cc2)cc1`, for which the inhibition in vivo at 100 mg/kg with Rattus norvegicus [8] is 37%; with Rattus norvegicus [9], 42%; in the series with Rattus norvegicus [10] it was 46%; in the series with Rattus norvegicus [11], 41%; with Rattus norvegicus [12], 34%. Also, the UI in the series with Rattus norvegicus [14] is recorded as 28.

Regarding `O=C(CBr)Nc1ccc(C(=O)/C=C/c2ccc3c(c2)OCO3)cc1`, the inhibition in vivo at 100 mg/kg in the series on Rattus norvegicus [8] was 40%; with Rattus norvegicus [9], 45%; in the series with Rattus norvegicus [10], 53%; with Rattus norvegicus [11] it was 48%; in the series on Rattus norvegicus [12], 46%. For the same compound, the UI with Rattus norvegicus [14] is reported as 24.

Turning to `CC(Br)C(=O)Nc1ccc(C(=O)/C=C/c2ccco2)cc1` (configuration not stated), the inhibition in vivo at 100 mg/kg stood at 30% in the series on Rattus norvegicus [8]; 37% with Rattus norvegicus [9]; 42% in the series on Rattus norvegicus [10]; 36% in the series with Rattus norvegicus [11]; 34% in the series with Rattus norvegicus [12]. The UI in the series with Rattus norvegicus [14] amounted to 25.3.

In the case of `Nc1ccc(C(=O)/C=C/c2ccc(Cl)cc2)cc1`, the inhibition in vivo at 100 mg/kg was determined as 41% with Rattus norvegicus [8]; 50% in the series with Rattus norvegicus [9]; 60% with Rattus norvegicus [10]; 58% in the series on Rattus norvegicus [11]; 54% in the series on Rattus norvegicus [12]. The UI in the series on Rattus norvegicus [14] was 18.

Regarding `CC(Br)C(=O)Nc1ccc(C(=O)/C=C/c2ccc(Cl)cc2)cc1` (configuration not stated), the inhibition in vivo at 100 mg/kg in the series with Rattus norvegicus [8] worked out at 39%; in the series on Rattus norvegicus [9], 45%; with Rattus norvegicus [10], 59%; in the series on Rattus norvegicus [11], 54%; with Rattus norvegicus [12] it was 50%. Further, the UI in the series on Rattus norvegicus [14] was found to be 16.7.

For `Nc1ccc(C(=O)/C=C/c2ccc3c(c2)OCO3)cc1`, the inhibition in vivo at 100 mg/kg with Rattus norvegicus [8] was 32%; in the series with Rattus norvegicus [9], 44%; in the series on Rattus norvegicus [10], 55%; in the series with Rattus norvegicus [11], 50%; in the series on Rattus norvegicus [12], 47%. Also, the UI in the series on Rattus norvegicus [14] was 20.

As to `O=C(CBr)Nc1ccc(C(=O)/C=C/c2ccco2)cc1`, the inhibition in vivo at 100 mg/kg in the series with Rattus norvegicus [8] was determined as 30%; with Rattus norvegicus [9], 37%; with Rattus norvegicus [10], 41%; in the series on Rattus norvegicus [11] it was 33%; in the series with Rattus norvegicus [12], 25%. Besides, in the series on Rattus norvegicus [14], the UI was 25.8.

As to `COc1ccc(/C=C/C(=O)c2ccc(NC(=O)COc3ccc(C(C)=O)cc3)cc2)cc1`, the inhibition in vivo at 100 mg/kg with Rattus norvegicus [8] was 28%; with Rattus norvegicus [9] it was 35%; in the series with Rattus norvegicus [10] it was 42%; with Rattus norvegicus [11] it was 33%; with Rattus norvegicus [12], 30%. Also, the UI in the series with Rattus norvegicus [14] is 6.

Regarding `[O-][n+]1onc(-c2ccccc2)c1CO`, the UI with Rattus norvegicus [14] was found to be 1.5.

With `CC(=O)c1ccc(OCC(=O)Nc2ccc(C(=O)/C=C/c3ccc(Cl)cc3)cc2)cc1`, the inhibition in vivo at 100 mg/kg came out at 43% in the series on Rattus norvegicus [8]; 52% in the series with Rattus norvegicus [9]; 61% in the series on Rattus norvegicus [10]; 58% in the series with Rattus norvegicus [11]; 55% with Rattus norvegicus [12]. Also, the UI with Rattus norvegicus [14] is 8.1.

Regarding `COc1ccc(/C=C/C(=O)c2ccc(N)cc2)cc1`, the inhibition in vivo at 100 mg/kg amounted to 42% in the series with Rattus norvegicus [8]; 48% with Rattus norvegicus [9]; 51% with Rattus norvegicus [10]; 48% in the series with Rattus norvegicus [11]; 40% in the series on Rattus norvegicus [12]. Further, in the series with Rattus norvegicus [14], the UI worked out at 22.5.
